# Experimental data taken from ChEMBL document CHEMBL1649503, “Alkoxyalkyl esters of 9-(s)-(3-hydroxy-2-phosphonomethoxypropyl) adenine are potent and selective inhibitors of hepatitis B virus (HBV) replication in vitro and in HBV transgenic mice in vivo” (Antimicrob Agents Chemother, 2009).
# Columns and labels:
# Hepatitis B virus [1] = assay: Antiviral activity against HBV infected in human HepG2(2.2.15) cells assessed as decrease in extracellular viral DNA level after 24 hrs by blot hybridization assay; format: functional, organism-based; conditions: HepG2 2.2.15, 24 h
# Procedure, shortened: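 Confluent 2.2.15 cells in RPMI 1640 with 2% FBS got nine consecutive daily doses, with medium replaced daily with drug-containing medium. Six wells per concentration over two replicate plates. Cells were pelleted from the medium, which was kept at 4°C and not frozen. Extracellular HBV DNA was quantified by blot hybridization 24 h after the last dose.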
# [2] = Cytotoxicity against human HepG2(2.2.15) cells after 24 hrs by neutral red assay; format: cell-based
# Procedure, shortened: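 2.2.15 cells, RPMI 1640 with 2% FBS, dosed daily for nine consecutive days. Viability was read by neutral red uptake, absorbance of internalized dye at 510, 24 h after the last treatment, three cultures per concentration.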
# Hepatitis B virus [3] = assay: Antiviral activity against HBV harboring RNA polymerase N236T mutant gene infected in human HuH7 cells assessed as decrease in viral transient transfection […]; format: functional, organism-based; conditions: Huh-7
# Procedure, shortened: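 Lamivudine- and adefovir-resistant HBV mutants introduced into Huh7 cells by transient transfection. Compounds were tested in a 5-day assay.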
# HepG2 [4] = assay: Drug metabolism in human HepG2 cells assessed as unidentified metabolite uptake at 10 uM after 24 hrs; format: ADME, cell-based; conditions: hepg2, 24 h
# Procedure, shortened: (§1)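 Nearly confluent HepG2 flasks got 14C-labeled drug (final 10 µM, 50 mCi/mmol) for 24 h. Cells were washed with cold PBS, lysed in water by two freeze-thaw cycles and sonication, then extracted with cold TCA (8% final) and centrifuged at 4°C. Supernatant was counted and analyzed by SAX ion-exchange HPLC, with metabolites assigned by retention versus reference standards.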
# HepG2 [5] = assay: Drug metabolism in human HepG2 cells assessed as HPMPA uptake at 10 uM after 48 hrs; format: ADME, cell-based; conditions: hepg2, 48 h
# HepG2 [6] = assay: Drug metabolism in human HepG2 cells assessed as HPMPApp uptake at 10 uM after 24 hrs; format: ADME, cell-based; conditions: hepg2, 24 h; procedure, shortened: as §1
# HepG2 [7] = assay: Drug metabolism in human HepG2 cells assessed as HPMPApp uptake at 10 uM after 48 hrs; format: ADME, cell-based; conditions: hepg2, 48 h
# [8] = Tmax in Swiss-Webster mouse plasma at 10 mg/kg, po after 24 hrs; format: ADME, organism-based; parameters: dose 10 mg/kg, route oral
# Procedure, shortened: (§2)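 Female Swiss-Webster mice (about 25 g) got one 10 mg/kg dose of the 8-14C-labeled ester (50 mCi/mmol) in 0.7% saline, by oral gavage or intraperitoneal injection. Blood was taken at 1, 3, 6, 12 and 24 h. Liver, spleen, kidney, lung, heart and brain were excised, washed and weighed. Drug plus metabolites were measured by liquid scintillation as µM plasma equivalents or nmol/g tissue. Each time point is the mean of three replicates.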
# [9] = Tmax in Swiss-Webster mouse liver at 10 mg/kg, po after 24 hrs; format: ADME, organism-based; parameters: dose 10 mg/kg, route oral
# Procedure, shortened: (§3)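 Female Swiss-Webster mice (about 25 g) each got a single 10 mg/kg dose of the 14C-labeled (8-14C) ester (50 mCi/mmol) in 0.7% saline, by oral gavage or ip injection. Blood was taken at 1, 3, 6, 12 and 24 h, and liver, spleen, kidney, lung, heart and brain were excised, washed and weighed. Radioactivity was measured by scintillation counting as µM plasma equivalents or nmol/g tissue, mean of three per time point.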
# [10] = Tmax in Swiss-Webster mouse spleen at 10 mg/kg, po after 24 hrs; format: ADME, organism-based; parameters: dose 10 mg/kg, route oral; procedure, shortened: as §2
# [11] = Tmax in Swiss-Webster mouse heart at 10 mg/kg, po after 24 hrs; format: ADME, organism-based; parameters: dose 10 mg/kg, route oral; procedure, shortened: as §3
# [12] = Tmax in Swiss-Webster mouse brain at 10 mg/kg, po after 24 hrs; format: ADME, organism-based; parameters: dose 10 mg/kg, route oral; procedure, shortened: as §3
# [13] = Cmax in Swiss-Webster mouse plasma assessed per gram of tissue at 10 mg/kg, po after 24 hrs; format: ADME, organism-based; parameters: dose 10 mg/kg, route oral; procedure, shortened: as §3
# Liver [14] = assay: Cmax in Swiss-Webster mouse liver assessed per gram of tissue at 10 mg/kg, po after 24 hrs; format: ADME, organism-based; parameters: dose 10 mg/kg, route oral; conditions: in vivo; procedure, shortened: as §3
# Kidney [15] = assay: Cmax in Swiss-Webster mouse kidney assessed per gram of tissue at 10 mg/kg, po after 24 hrs; format: ADME, organism-based; parameters: dose 10 mg/kg, route oral; conditions: in vivo; procedure, shortened: as §3
# Lung = assay: Cmax in Swiss-Webster mouse lung assessed per gram of tissue at 10 mg/kg, po after 24 hrs; format: ADME, organism-based; parameters: dose 10 mg/kg, route oral; conditions: in vivo; procedure, shortened: as §3
# Brain [16] = assay: Cmax in Swiss-Webster mouse brain assessed per gram of tissue at 10 mg/kg, po after 24 hrs; format: ADME, organism-based; parameters: dose 10 mg/kg, route oral; conditions: in vivo; procedure, shortened: as §3
# Liver [17] = assay: AUC in Swiss-Webster mouse liver assessed per gram of tissue at 10 mg/kg, po after 24 hrs; format: ADME, organism-based; parameters: time < 24 hr, dose 10 mg/kg, route oral; conditions: in vivo; procedure, shortened: as §3
# Kidney [18] = assay: AUC in Swiss-Webster mouse kidney assessed per gram of tissue at 10 mg/kg, po after 24 hrs; format: ADME, organism-based; parameters: time < 24 hr, dose 10 mg/kg, route oral; conditions: in vivo; procedure, shortened: as §3
# Spleen [19] = assay: AUC in Swiss-Webster mouse spleen assessed per gram of tissue at 10 mg/kg, po after 24 hrs; format: ADME, organism-based; parameters: time < 24 hr, dose 10 mg/kg, route oral; conditions: in vivo; procedure, shortened: as §3
# Heart [20] = assay: AUC in Swiss-Webster mouse heart assessed per gram of tissue at 10 mg/kg, po after 24 hrs; format: ADME, organism-based; parameters: time < 24 hr, dose 10 mg/kg, route oral; conditions: in vivo; procedure, shortened: as §3
# [21] = Tmax in Swiss-Webster mouse plasma at 10 mg/kg, ip after 24 hrs; format: ADME, organism-based; parameters: dose 10 mg/kg, route intraperitoneal; procedure, shortened: as §2
# [22] = Tmax in Swiss-Webster mouse liver at 10 mg/kg, ip after 24 hrs; format: ADME, organism-based; parameters: dose 10 mg/kg, route intraperitoneal; procedure, shortened: as §3
# [23] = Tmax in Swiss-Webster mouse kidney at 10 mg/kg, ip after 24 hrs; format: ADME, organism-based; parameters: dose 10 mg/kg, route intraperitoneal; procedure, shortened: as §3
# [24] = Tmax in Swiss-Webster mouse lung at 10 mg/kg, ip after 24 hrs; format: ADME, organism-based; parameters: dose 10 mg/kg, route intraperitoneal; procedure, shortened: as §2
# [25] = Cmax in Swiss-Webster mouse plasma assessed per gram of tissue at 10 mg/kg, ip after 24 hrs; format: ADME, organism-based; parameters: dose 10 mg/kg, route intraperitoneal; procedure, shortened: as §3
# Spleen [26] = assay: Cmax in Swiss-Webster mouse spleen assessed per gram of tissue at 10 mg/kg, ip after 24 hrs; format: ADME, organism-based; parameters: dose 10 mg/kg, route intraperitoneal; conditions: in vivo; procedure, shortened: as §3
# Heart [27] = assay: Cmax in Swiss-Webster mouse heart assessed per gram of tissue at 10 mg/kg, ip after 24 hrs; format: ADME, organism-based; parameters: dose 10 mg/kg, route intraperitoneal; conditions: in vivo; procedure, shortened: as §3
# Brain [28] = assay: Cmax in Swiss-Webster mouse brain assessed per gram of tissue at 10 mg/kg, ip after 24 hrs; format: ADME, organism-based; parameters: dose 10 mg/kg, route intraperitoneal; conditions: in vivo; procedure, shortened: as §3
# Kidney [29] = assay: AUC in Swiss-Webster mouse kidney assessed per gram of tissue at 10 mg/kg, ip after 24 hrs; format: ADME, organism-based; parameters: time < 24 hr, dose 10 mg/kg, route intraperitoneal; conditions: in vivo; procedure, shortened: as §3
# Spleen [30] = assay: AUC in Swiss-Webster mouse spleen assessed per gram of tissue at 10 mg/kg, ip after 24 hrs; format: ADME, organism-based; parameters: time < 24 hr, dose 10 mg/kg, route intraperitoneal; conditions: in vivo; procedure, shortened: as §3
# Heart [31] = assay: AUC in Swiss-Webster mouse heart assessed per gram of tissue at 10 mg/kg, ip after 24 hrs; format: ADME, organism-based; parameters: time < 24 hr, dose 10 mg/kg, route intraperitoneal; conditions: in vivo; procedure, shortened: as §3
# Mus musculus [32] = assay: Toxicity in transgenic mouse at 10 mg/kg, po assessed as morbidity after 7 days; format: organism-based; parameters: dose 10 mg/kg, route oral; conditions: in vivo, 168 h
# Mus musculus [33] = assay: Toxicity in transgenic mouse at 30 to 100 mg/kg, po assessed as mortality after 7 days; format: organism-based; parameters: dose 30-100 mg/kg, route oral; conditions: in vivo, 168 h
# Hepatitis B virus [34] = assay: Antiviral activity against wild type HBV infected in human HuH7 cells assessed as decrease in viral transient transfection after 5 days; conditions: Huh-7, 5 days
# Hepatitis B virus [35] = assay: Antiviral activity against HBV harboring RNA polymerase L180M mutant gene infected in human HuH7 cells assessed as decrease in viral transient transfection after 5 days; conditions: Huh-7, 5 days
# Hepatitis B virus [36] = assay: Antiviral activity against HBV harboring RNA polymerase M204I mutant gene infected in human HuH7 cells assessed as decrease in viral transient transfection after 5 days; conditions: Huh-7, 5 days
compound,measurement,setting,value
CCCCCCCCCCCCCCCCOCCCOP(=O)(O)CO[C@H](CO)Cn1cnc2c(N)ncnc21,EC50,Hepatitis B virus [1],188 nM
same,EC90,Hepatitis B virus [1],616 nM
same,CC50 at 24 h,[2],> 300000 nM
same,EC50,Hepatitis B virus [3],> 100000 nM
same,EC90,Hepatitis B virus [3],> 100000 nM
same,Drug uptake,HepG2 [4],596 pmol
same,Drug uptake,HepG2 [5],393 pmol
same,Drug uptake,HepG2 [6],888 pmol
same,Drug uptake,HepG2 [7],444 pmol
same,Tmax,[8],1 h
same,Tmax,[9],3 h
same,Tmax,[10],3 h
same,Tmax,[11],1 h
same,Tmax,[12],3 h
same,Cmax,[13],1110 nM
same,Cmax,Liver [14],21.1 nmol/g
same,Cmax,Kidney [15],5.07 nmol/g
same,Cmax,Lung,2.89 nmol/g
same,Cmax,Brain [16],0.07 nmol/g
same,AUC,Liver [17],222.2 nmol·h/g
same,AUC,Kidney [18],68.8 nmol·h/g
same,AUC,Spleen [19],3.9 nmol·h/g
same,AUC,Heart [20],2.69 nmol·h/g
same,Tmax,[21],3 h
same,Tmax,[22],1 h
same,Tmax,[23],1 h
same,Tmax,[24],1 h
same,Cmax,[25],2230 nM
same,Cmax,Spleen [26],1.58 nmol/g
same,Cmax,Heart [27],0.57 nmol/g
same,Cmax,Brain [28],0.16 nmol/g
same,AUC,Kidney [29],195.7 nmol·h/g
same,AUC,Spleen [30],16.3 nmol·h/g
same,AUC,Heart [31],3.8 nmol·h/g
same,Activity,Mus musculus [32],Non-toxic
same,Activity,Mus musculus [33],Toxic
same,EC50,Hepatitis B virus [34],800 nM
same,EC90,Hepatitis B virus [34],3000 nM
same,EC50,Hepatitis B virus [35],1000 nM
same,EC90,Hepatitis B virus [35],3500 nM
same,EC50,Hepatitis B virus [36],1200 nM
same,EC90,Hepatitis B virus [36],4000 nM
